# Assay results of several laboratories.
# Protocols differ between the studies behind these lines.
# RET V804L: Proto-oncogene tyrosine-protein kinase receptor Ret (RET, Homo sapiens, UniProt P07949, V804L)
# RET: Proto-oncogene tyrosine-protein kinase receptor Ret (RET, Homo sapiens, UniProt P07949)
# RET M918T: Proto-oncogene tyrosine-protein kinase receptor Ret (RET, Homo sapiens, UniProt P07949, M918T)
# RET V804M: Proto-oncogene tyrosine-protein kinase receptor Ret (RET, Homo sapiens, UniProt P07949, V804M)
SMILES,target,observed,method,concentration,remaining binding [%]
CCCCN(CCCC)C(=O)CN1C[C@@H](c2cc(OC)c3c(c2)OCO3)[C@H](C(=O)O)[C@H]1CC(C)(C)CCC,RET V804L,cell-free assay,competition with immobilised ligand,1 µM,100
c1cncc(-c2cccc(Nc3nccc(NC4CCCCC4)n3)c2)c1,RET,binding,competition with immobilised ligand,10 µM,14
O=C(NCC1CCOCC1)c1n[nH]cc1NC(=O)c1c(F)cccc1F,RET M918T,binding,competition with immobilised ligand,1 µM,96
Cc1nc(Cc2cccc(C(F)(F)F)c2)sc1-c1ccc(C(N)=O)nc1,RET V804L,cell-free assay,competition with immobilised ligand,1 µM,86
C[C@@H](c1ccc(-n2cnc3c(N)ncnc32)cc1)N1CCc2nn(C)c(Cc3ccccc3)c2C1=O,RET V804L,binding,competition with immobilised ligand,0.1 µM,99
CN1CCN(c2ccc(Nc3nccc(-c4cccc([N+](=O)[O-])c4)n3)cc2C(F)(F)F)CC1,RET V804M,binding,,10 µM,49
O=C(NCCCN1CCOCC1)c1ccc(Nc2nccc(-c3cc4ccccc4s3)n2)cc1,RET V804L,binding,competition with immobilised ligand,1 µM,100
CC(C)(C)c1ccc(-c2nc(CBr)nn2-c2cccc(O)c2)cc1,RET,cell-free assay,competition with immobilised ligand,10 µM,93
COc1cnc(Nc2cccc(S(N)(=O)=O)c2)nc1N1CCN(c2ccccc2)CC1,RET V804M,binding,competition with immobilised ligand,1 µM,67
C[C@@H]1CCN(c2nccc(-c3cnn4ncccc34)n2)C1,RET,binding,,1 µM,70
COc1ncc2cc3ccccc3nc2c1C#N,RET V804L,cell-free assay,competition with immobilised ligand,5 µM,94
O=C(c1ccc(Nc2ncc(Cl)c(-c3ccc(Cl)s3)n2)cc1)N1CCC(N2CCCC2)CC1,RET V804L,binding,competition with immobilised ligand,1 µM,10
C[C@@H]1CN(c2ccc3ncc(-c4ccc5[nH]nc(C6CC6)c5c4)n3n2)C[C@H](C)O1,RET,binding,competition with immobilised ligand,0.5 µM,61
CN(C)C(=O)Cn1cc(-c2nc([C@@](C)(c3ccc(-c4cnc(N)nc4)cc3)C3CC3)no2)cn1,RET V804L,cell-free assay,competition with immobilised ligand,1 µM,93
CCN1CCN(Cc2ccc(C(=O)Nc3ccc(C)c(Oc4ccc5c(c4)CC(=O)N5)c3)cc2C(F)(F)F)CC1,RET,binding,competition with immobilised ligand,1 µM,14
COc1cnc(Nc2cccc(S(N)(=O)=O)c2)nc1N1CCN(c2ccccc2)C(=O)C1,RET V804M,binding,competition with immobilised ligand,1 µM,77
C=CC(=O)N1CCC(C(=O)NCC(=O)N2CCN(c3nc(-c4cnc(N)nc4C(F)F)nc(N4CCOCC4)n3)CC2)CC1,RET M918T,binding,competition with immobilised ligand,1 µM,97
CNC(=O)[C@@H]1CC[C@@H](n2c(-c3ccc4cnccc4c3)nc3ccc(C(=O)NCc4cccc(C(N)=O)c4)cc32)C1,RET V804M,binding,competition with immobilised ligand,1 µM,100
CN(CCCC(F)(F)F)c1nccc(-c2cnn3ncccc23)n1,RET,binding,,1 µM,86
CO[C@@H](C)c1c(Nc2ccc([C@@H](N(C)C(=O)C3CCS(=O)(=O)CC3)C(F)(F)F)cc2)cnc2cc(Cl)nn12,RET,cell-free assay,competition with immobilised ligand,1 µM,91
CN(c1nccc(-c2cnn3ncccc23)n1)C1CC1,RET V804L,binding,,1 µM,100
O=C(NCCCN1CCOCC1)c1ccc(Nc2ncc(Cl)c(-c3ccc(Cl)s3)n2)cc1,RET M918T,binding,competition with immobilised ligand,1 µM,15
c1cnn2ncc(-c3ccnc(N4CCC45COC5)n3)c2c1,RET,binding,,1 µM,97
CN1CCN(c2ccc(Nc3nccc(-c4ccccc4)n3)cc2C(F)(F)F)CC1,RET M918T,binding,,10 µM,27
Nc1ncc2c(n1)-c1c([nH]c3ccc(C#CC4CC4)cc13)CCCC2,RET V804M,binding,competition with immobilised ligand,1 µM,100
O=C(c1ccc(Nc2ncc(Cl)c(-c3cc4ccccc4s3)n2)cc1)N1CCC(N2CCCC2)CC1,RET,binding,competition with immobilised ligand,1 µM,25
CS(=O)(=O)NCC[C@H](NC(=O)c1cncc2c1cnn2-c1ccc(F)cc1)c1ccnc(S(C)(=O)=O)c1,RET,cell-free assay,competition with immobilised ligand,1 µM,91
F[C@@H]1CCN(c2nccc(-c3cnn4ncccc34)n2)C1,RET,binding,,1 µM,92
O=C(N1CCS(=O)(=O)CC1)N1C[C@H](c2ccc(OC(F)(F)F)cc2)C[C@H](c2nc(C3CC3)no2)C1,RET M918T,cell-free assay,competition with immobilised ligand,1 µM,92
CC1CCCN1c1nccc(-c2cnn3ncccc23)n1 (stereo not shown),RET M918T,binding,,1 µM,89
O=C(Nc1c[nH]nc1C(=O)NC1CCNCC1)c1cc(F)cc(F)c1,RET M918T,binding,competition with immobilised ligand,1 µM,100
O=C(c1ccc(Nc2nccc(-c3cc4ccccc4s3)n2)cc1)N1CCC(N2CCCC2)CC1,RET V804M,binding,competition with immobilised ligand,1 µM,99
CN(C)c1nccc(-c2cnn3ncccc23)n1,RET,binding,,1 µM,91
C[C@@H]1CN(c2cc(-c3nn(C)c4ccc(OC5(C)CC5)cc34)ncn2)C[C@H](C)O1,RET V804L,cell-free assay,competition with immobilised ligand,1 µM,72
Cc1cnc(Nc2ccc(C(=O)N3CCC(N4CCCC4)CC3)cc2)nc1-c1cc2ccccc2s1,RET V804L,binding,competition with immobilised ligand,1 µM,11
N[C@@H]1CCN(c2nccc(-c3cnn4ncccc34)n2)C1,RET V804M,binding,,1 µM,99
O=C(Nc1cccnn1)N1CCC(=Cc2cccc(Oc3ccc(C(F)(F)F)cn3)c2)CC1,RET,cell-free assay,competition with immobilised ligand,1 µM,100
